For one series, the system named is Aspergillus fumigatus. As to the kind of experiment: Antifungal activity against Aspergillus fumigatus ATCC 26934. Type of series: functional. The method in brief: (§1)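 Broth microdilution per CLSI M38-A2 in RPMI-1640 with MOPS at pH 7.0. Inoculum 1-5 × 10^3 CFU/mL, with twofold compound dilutions spanning 250-0.24 µg/ml (final DMSO <1%). Plates incubated at 35 °C, moist and dark, and read when the control fungus had grown. MIC is total growth inhibition. MFC comes from subculturing clear wells in duplicate onto SDA.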

The test system of a further series is Trichophyton rubrum. Briefly: Antifungal activity against Trichophyton rubrum C 113 2000. Type of series: functional. The method in brief: (§2)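 Dermatophytes tested by CLSI M38-A2 microdilution in MOPS-buffered RPMI-1640 at pH 7.0. Inoculum 1-5 × 10^3 CFU/mL; compounds 250 to 0.24 µg/ml in twofold steps, final DMSO <1%. Incubated at 28 °C in a moist, dark chamber and read according to control growth. MIC is the lowest concentration with complete inhibition. MFC is the lowest concentration with no growth after duplicate subculture on SDA.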

The next series deals with NCI-H460. As to the kind of experiment: Cytotoxicity against human H460 cells assessed as cell growth after 2 days by sulforhodamine B assay. The note with it: NCI-H460, 48 h. Type of series: functional. The method in brief: (§3)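 NCI cell lines were run by the Monks method: cells were plated with compounds from DMSO stocks and incubated 2 days at 37 °C in 5% CO2, in duplicate. Cells were fixed with cold TCA, stained with 0.4% SRB, and the bound dye was solubilized in 10 mM tris-base and read at 515 nm. The zero-day control was subtracted, and GI50 was taken from the curves.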
(In general: Sulforhodamine B stains cellular protein and so reports cell mass.)

In the next series the test system is Nannizzia gypsea. Briefly: Antifungal activity against Microsporum gypseum C 115 2000. Type of series: functional. The method in brief:
as §2

Series [1] can be described thus: Cytotoxicity against human erythrocytes assessed as hemolysis by spectrometric analysis. Type of series: cell-based, Erythrocyte. The method in brief:
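Human heparinized red blood cells were washed in PBS at pH 7.0 and suspended at 4% in sterile 5% glucose. Compounds from DMSO stocks were diluted in 5% glucose to final concentrations of 250 to 0.24 µg/ml and incubated with the cells at 37 °C. Released hemoglobin was read at 540 nm. HC50 is the concentration giving 50% lysis relative to the drug-free value.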

A further series has as its system Cryptococcus neoformans. Briefly: Antifungal activity against Cryptococcus neoformans ATCC 32264. Type of series: functional. In short, it runs like this:
(§4)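 CLSI M27-A3 broth microdilution in RPMI-1640 buffered to pH 7.0 with MOPS. Inoculum 1-5 × 10^3 CFU/mL. Compound twofold dilutions from 250 to 0.24 µg/ml, final DMSO <1%. Incubated at 35 °C in a moist, dark chamber and read at 48 h. MIC is the lowest concentration giving total growth inhibition. For MFC, 5 µL from clear wells was plated in duplicate on SDA; MFC is the lowest concentration with no growth.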

A further series relates to Candida albicans. Briefly: Antifungal activity against Candida albicans ATCC 10213. Type of series: functional. The method in brief: as §4
In series [2] the test system is Trichophyton mentagrophytes. As to the kind of experiment: Antifungal activity against Trichophyton mentagrophytes ATCC 9972. Type of series: functional. The method in brief:
as §2

The test system of another series is MCF7. As to the kind of experiment: Cytotoxicity against human MCF7 cells assessed as cell growth after 2 days by sulforhodamine B assay. Type of series: functional. To be noted: MCF7, 48 h. In short, it runs like this: as §3
A further series has as its system Aspergillus niger. Briefly: Antifungal activity against Aspergillus niger ATCC 9029. Type of series: functional. In short, it runs like this:
as §1

The test system of the next series is Candida tropicalis. Briefly: Antifungal activity against Candida tropicalis C 131 2000. Type of series: functional. The method in brief: as §4
In another series the test system is Aspergillus flavus. As to the kind of experiment: Antifungal activity against Aspergillus flavus ATCC 9170. Type of series: functional. The method in brief: as §1
Another series deals with Saccharomyces cerevisiae. Briefly: Antifungal activity against Saccharomyces cerevisiae ATCC 9763. Type of series: functional. The method in brief: as §4
A further series relates to SF-268. As to the kind of experiment: Cytotoxicity against human SF268 cells assessed as cell growth after 2 days by sulforhodamine B assay. Type of series: functional. To be noted: SF-268, 48 h. In short, it runs like this:
as §3

This note sets out measurements from ChEMBL document CHEMBL1772954, “Antifungal, cytotoxic and SAR studies of a series of N-alkyl, N-aryl and N-alkylphenyl-1,4-pyrrolediones and related compounds” (Bioorg Med Chem, 2011).

In brackets after ≈: the same amount, converted by molar mass.

By MFC is commonly meant the smallest concentration meeting the test's criterion for killing the fungus. Usually MIC stands for the lowest concentration that inhibits growth of the organism. Read a low MIC as a more susceptible organism. In general, GI50 refers to the concentration that inhibits growth by half. The HC50 is the concentration that lyses half of the red blood cells. In the case of `CC1=CC(=O)N(Cc2ccccc2)C1=O`, the MFC was found to be 62.5 µg/mL (≈ 311 µM) with Aspergillus fumigatus; 7.81 µg/mL (≈ 38.8 µM) in the series on Trichophyton rubrum; 7.81 µg/mL (≈ 38.8 µM) in the series on Nannizzia gypsea; 31.2 µg/mL (≈ 155 µM) against Cryptococcus neoformans; 125 µg/mL (≈ 621 µM) in the series with Candida albicans; 31.2 µg/mL (≈ 155 µM) in series [2]. Also, the minimal fungicidal concentration (MFC) against Aspergillus niger was 125 µg/mL (≈ 621 µM); against Candida tropicalis, 250 µg/mL (≈ 1240 µM); in the series with Aspergillus flavus, 125 µg/mL (≈ 621 µM); in the series on Saccharomyces cerevisiae, 62.5 µg/mL (≈ 311 µM). Also, the MIC with Aspergillus fumigatus was found to be 31.2 µg/mL (≈ 155 µM); against Trichophyton rubrum, 3.9 µg/mL (≈ 19.4 µM); in the series on Nannizzia gypsea, 3.9 µg/mL (≈ 19.4 µM); with Cryptococcus neoformans it was 15.6 µg/mL (≈ 77.7 µM); in the series on Candida albicans, 62.5 µg/mL (≈ 311 µM); in series [2], 31.2 µg/mL (≈ 155 µM). Besides, the MIC against Aspergillus niger was determined as 62.5 µg/mL (≈ 311 µM); with Candida tropicalis it was 125 µg/mL (≈ 621 µM); in the series with Aspergillus flavus it was 62.5 µg/mL (≈ 311 µM); against Saccharomyces cerevisiae, 31.2 µg/mL (≈ 155 µM). The GI50 with NCI-H460, in the series on MCF7 and in the series with SF-268 was > 10 µg/mL throughout. Also, the HC50 in [1] was > 250 µg/mL.
In the case of `O=C1C(Cl)=C(Cl)C(=O)N1Cc1ccccc1`, the MFC turned out to be 31.2 µg/mL (≈ 122 µM) in the series on Aspergillus fumigatus; 15.6 µg/mL (≈ 61 µM) with Trichophyton rubrum; 31.2 µg/mL (≈ 122 µM) with Nannizzia gypsea; 15.6 µg/mL (≈ 61 µM) against Cryptococcus neoformans; 31.2 µg/mL (≈ 122 µM) against Candida albicans; 15.6 µg/mL (≈ 61 µM) in [2]. The MFC in the series with Aspergillus niger was 62.5 µg/mL (≈ 244 µM); in the series on Candida tropicalis, 31.2 µg/mL (≈ 122 µM); in the series on Aspergillus flavus it was 31.2 µg/mL (≈ 122 µM); in the series on Saccharomyces cerevisiae, 15.6 µg/mL (≈ 61 µM). Also, the MIC was 15.6 µg/mL (≈ 61 µM) in the series with Aspergillus fumigatus; 7.81 µg/mL (≈ 30.5 µM) in the series with Trichophyton rubrum; 15.6 µg/mL (≈ 61 µM) with Nannizzia gypsea; 7.81 µg/mL (≈ 30.5 µM) with Cryptococcus neoformans; 15.6 µg/mL (≈ 61 µM) in the series with Candida albicans; 7.81 µg/mL (≈ 30.5 µM) in series [2]. The minimum inhibitory concentration (MIC) turned out to be 31.2 µg/mL (≈ 122 µM) against Aspergillus niger, 31.2 µg/mL (≈ 122 µM) in the series with Candida tropicalis, 31.2 µg/mL (≈ 122 µM) in the series on Aspergillus flavus and 7.81 µg/mL (≈ 30.5 µM) against Saccharomyces cerevisiae. The GI50 in the series on NCI-H460, in the series with MCF7 and with SF-268 was > 10 µg/mL each time. Besides, in [1], the HC50 is > 250 µg/mL.
For the compound `O=C1C(Cl)=C(Cl)C(=O)N1CCCc1ccccc1`, the MFC in the series on Aspergillus fumigatus came out at 31.2 µg/mL (≈ 110 µM); against Trichophyton rubrum, 7.81 µg/mL (≈ 27.5 µM); against Nannizzia gypsea, 15.6 µg/mL (≈ 55 µM); against Cryptococcus neoformans it was 3.9 µg/mL (≈ 13.7 µM); against Candida albicans it was 15.6 µg/mL (≈ 55 µM); in series [2], 7.81 µg/mL (≈ 27.5 µM). Besides, the MFC in the series on Aspergillus niger turned out to be 15.6 µg/mL (≈ 55 µM); against Candida tropicalis it was 15.6 µg/mL (≈ 55 µM); in the series with Aspergillus flavus, 31.2 µg/mL (≈ 110 µM); against Saccharomyces cerevisiae it was 3.9 µg/mL (≈ 13.7 µM). The MIC against Aspergillus fumigatus is 15.6 µg/mL (≈ 55 µM); against Trichophyton rubrum, 3.9 µg/mL (≈ 13.7 µM); against Nannizzia gypsea, 15.6 µg/mL (≈ 55 µM); against Cryptococcus neoformans, 3.9 µg/mL (≈ 13.7 µM); against Candida albicans it was 7.81 µg/mL (≈ 27.5 µM); in series [2] it was 3.9 µg/mL (≈ 13.7 µM). The MIC against Aspergillus niger worked out at 15.6 µg/mL (≈ 55 µM); against Candida tropicalis it was 7.81 µg/mL (≈ 27.5 µM); against Aspergillus flavus, 15.6 µg/mL (≈ 55 µM); in the series on Saccharomyces cerevisiae it was 3.9 µg/mL (≈ 13.7 µM). For the same compound, the GI50 in the series with NCI-H460, in the series on MCF7 and in the series with SF-268 was > 10 µg/mL throughout. Further, the HC50 in series [1] was > 250 µg/mL.
With `O=C1C=CC(=O)N1c1ccc(F)cc1F`, the MFC with Aspergillus fumigatus stood at 31.2 µg/mL (≈ 149 µM); in the series on Trichophyton rubrum, 7.81 µg/mL (≈ 37.3 µM); in the series on Nannizzia gypsea, 7.81 µg/mL (≈ 37.3 µM); with Cryptococcus neoformans, 7.81 µg/mL (≈ 37.3 µM); against Candida albicans, 31.2 µg/mL (≈ 149 µM); in series [2], 7.81 µg/mL (≈ 37.3 µM). The MFC came to 31.2 µg/mL (≈ 149 µM) against Aspergillus niger, 31.2 µg/mL (≈ 149 µM) in the series with Candida tropicalis, 62.5 µg/mL (≈ 299 µM) against Aspergillus flavus and 15.6 µg/mL (≈ 74.7 µM) with Saccharomyces cerevisiae. Moreover, the MIC with Aspergillus fumigatus stood at 31.2 µg/mL (≈ 149 µM); with Trichophyton rubrum it was 3.9 µg/mL (≈ 18.6 µM); against Nannizzia gypsea it was 3.9 µg/mL (≈ 18.6 µM); in the series on Cryptococcus neoformans it was 7.81 µg/mL (≈ 37.3 µM); against Candida albicans it was 15.6 µg/mL (≈ 74.7 µM); in series [2] it was 3.9 µg/mL (≈ 18.6 µM). In addition, the MIC was 15.6 µg/mL (≈ 74.7 µM) in the series with Aspergillus niger, 15.6 µg/mL (≈ 74.7 µM) in the series with Candida tropicalis, 62.5 µg/mL (≈ 299 µM) against Aspergillus flavus and 7.81 µg/mL (≈ 37.3 µM) in the series with Saccharomyces cerevisiae. For the same compound, the GI50 in the series with NCI-H460, in the series on MCF7 and with SF-268 was > 10 µg/mL in each case. Further, the HC50 in series [1] is > 250 µg/mL.
